Experimental data from ChEMBL document CHEMBL4014352, “Paying the Price of Desolvation in Solvent-Exposed Protein Pockets: Impact of Distal Solubilizing Groups on Affinity and Binding Thermodynamics in a Series of Thermolysin Inhibitors” (J Med Chem, 2017).
Activity calls are given as the source filed them. No cut-off for these calls is given here.

Columns and labels:
[1] = target: T1, Thermolysin (Bacillus thermoproteolyticus) (UniProt P00800); experiment: Binding affinity to Bacillus thermoproteolyticus thermolysin using cacodylate buffer by ITC
T1 sequence (whole entry): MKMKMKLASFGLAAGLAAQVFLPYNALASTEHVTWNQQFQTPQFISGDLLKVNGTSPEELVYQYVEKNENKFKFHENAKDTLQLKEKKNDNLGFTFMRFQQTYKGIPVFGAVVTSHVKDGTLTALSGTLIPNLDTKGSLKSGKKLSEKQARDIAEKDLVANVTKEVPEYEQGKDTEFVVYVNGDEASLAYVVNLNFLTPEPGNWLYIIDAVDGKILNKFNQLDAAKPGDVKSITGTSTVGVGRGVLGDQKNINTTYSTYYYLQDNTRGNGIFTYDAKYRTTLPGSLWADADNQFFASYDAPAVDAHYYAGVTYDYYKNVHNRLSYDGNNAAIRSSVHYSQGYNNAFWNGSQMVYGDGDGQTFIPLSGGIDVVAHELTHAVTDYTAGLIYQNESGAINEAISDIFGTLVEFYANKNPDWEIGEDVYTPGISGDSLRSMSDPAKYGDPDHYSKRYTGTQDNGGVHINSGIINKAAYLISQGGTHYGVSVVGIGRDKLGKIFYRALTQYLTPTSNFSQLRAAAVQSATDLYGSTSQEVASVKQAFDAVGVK
Method in brief: (§1)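 Freeze-dried thermolysin was dissolved just before each run in 20 mM buffer (HEPES, PIPES or sodium cacodylate, as in the line), 2 mM CaCl2 and 500 mM NaSCN, pH 7.5. ITC ran at 298 K with 10–15 injections, using either 250 μM protein with 3–3.5 mM ligand or 48 μM protein with 1 mM ligand. Ligand concentrations were corrected for qNMR purity. Each titration was run at least in duplicate.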

[2] = target: T1, Thermolysin (Bacillus thermoproteolyticus); experiment: Binding affinity to Bacillus thermoproteolyticus thermolysin using PIPES buffer by ITC; method in brief: as §1
[3] = target: T1, Thermolysin (Bacillus thermoproteolyticus); experiment: Binding affinity to Bacillus thermoproteolyticus thermolysin using HEPES buffer by ITC; method in brief: as §1

Row | Activity [1] | Activity [2] | Activity [3] | Structure (SMILES)
1 | Active | Active | Active | CC(C)C[C@H](NP(=O)(O)CNC(=O)OCc1ccccc1)C(=O)N[C@@H](CN)C(=O)O
2 | Active | Active | Active | CCC[C@H](NC(=O)[C@H](CC(C)C)NP(=O)(O)CNC(=O)OCc1ccccc1)C(=O)O
3 | Active | Active | Active | CC(C)C[C@H](NP(=O)(O)CNC(=O)OCc1ccccc1)C(=O)N[C@@H](CCCCN)C(=O)O
4 | Active | Active | Active | CC[C@H](NC(=O)[C@H](CC(C)C)NP(=O)(O)CNC(=O)OCc1ccccc1)C(=O)O
5 | Active | Active | Active | CC(C)C[C@H](NP(=O)(O)CNC(=O)OCc1ccccc1)C(=O)NCCCCN
6 | Active | Active | Active | CC(C)C[C@H](NP(=O)(O)CNC(=O)OCc1ccccc1)C(=O)NCN
7 | Active | Active | Active | CC(C)C[C@H](NP(=O)(O)CNC(=O)OCc1ccccc1)C(=O)NCCN
8 | Active | Active | Active | CC(C)C[C@H](NP(=O)(O)CNC(=O)OCc1ccccc1)C(=O)N[C@@H](CCCN)C(=O)O
9 | Active | Active | Active | CC(C)C[C@H](NP(=O)(O)CNC(=O)OCc1ccccc1)C(=O)N[C@@H](CCN)C(=O)O
10 | Active | Active | Active | CC(C)C[C@H](NP(=O)(O)CNC(=O)OCc1ccccc1)C(=O)NCCCN
11 | Active | Active | Active | CCCNC(=O)[C@H](CC(C)C)NP(=O)(O)CNC(=O)OCc1ccccc1

Row | Structure (SMILES) | Activity [1] | Activity [2] | Activity [3]
12 | CCNC(=O)[C@H](CC(C)C)NP(=O)(O)CNC(=O)OCc1ccccc1 | Active | Active | Active
